Data set [1] in a line: Neurotoxicity in ip dosed C57B/6 mouse after 30 mins by rotarod test. The data set is classed as toxicity, organism-based. As to conditions: in vivo. Summed up: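 Minimal neurotoxicity in mice was scored on the rotarod, 30 min after i.p. administration. TD50 was reported in mg/kg with a range in parentheses.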
For orientation: The rotarod test checks motor coordination on a turning rod.

For data set [2], the system named is Mus musculus. The experiment in a line: Anticonvulsant activity in C57B/6 mouse assessed as inhibition of pentylenetetrazole-induced tonic seizures at 50 mg/kg, ip after 0.5 hrs relative to control. Format: functional. As to conditions: route intraperitoneal. Further details: scale not given: the % may be the effect or the level left. Summed up: (§1)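 Seizures in mice were induced by pentylenetetrazole 85 mg/kg in saline, s.c., 30 min after i.p. test agent. Animals were caged singly and watched for 30 min. Clonic and tonic seizures and deaths were counted.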

The subject of data set [3] is Mus musculus. The experiment in a line: Anticonvulsant activity in C57B/6 mouse assessed as inhibition of strychnine-induced clonic seizures at 50 mg/kg, ip after 0.5 hrs relative to control. The data set is classed as functional. The note with it: route intraperitoneal. Further details: scale not given: the % may be the effect or the level left. The method, boiled down: (§2)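 Strychnine chlorhydrate in saline (1.2 mg/kg) was injected s.c. into mice 30 min after i.p. test agent. Animals were caged singly and observed for 30 min. Seizure onset time, clonic and tonic seizure counts and lethality were recorded. Controls received vehicle only.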

Data set [4] concerns Mus musculus. Briefly: Anticonvulsant activity in C57B/6 mouse assessed as inhibition of isoniazid-induced clonic seizures at 50 mg/kg, ip after 0.5 hrs relative to control. Format: functional. Further details: scale not given: the % may be the effect or the level left. The note with it: route intraperitoneal. The method, boiled down: (§3)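 Isoniazid-induced seizure model in mice. Isoniazid 250 mg/kg was given 30 min after i.p. test agent. Clonic seizures, tonic seizures and lethality were counted. Treated groups were compared with the control group.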

Data set [5] concerns Mus musculus. Briefly: Anticonvulsant activity in C57B/6 mouse assessed as inhibition of strychnine-induced tonic seizures at 50 mg/kg, ip after 0.5 hrs relative to control. Format: functional. Set-up: scale not given: the % may be the effect or the level left. As to conditions: route intraperitoneal. The method, boiled down: as §2
The test system of data set [6] is Mus musculus. The experiment in a line: Anticonvulsant activity in C57B/6 mouse assessed as inhibition of isoniazid-induced tonic seizures at 50 mg/kg, ip after 0.5 hrs relative to control. Format: functional. Further details: scale not given: the % may be the effect or the level left. The note with it: route intraperitoneal. Summed up: as §3
In data set [7] the test system is Mus musculus. Briefly: Anticonvulsant activity in C57B/6 mouse assessed as inhibition of pentylenetetrazole-induced clonic seizures at 50 mg/kg, ip after 0.5 hrs relative to control. Format: functional. Set-up: scale not given: the % may be the effect or the level left. The note with it: dose 100 mg/kg; route intraperitoneal; in the assay text read “100 mg/kg” for “50 mg/kg”. Summed up:
as §1

Data set [8] deals with Mus musculus. The experiment in a line: Toxicity in isoniazid-induced seizure C57B/6 mouse model assessed as lethality at 50 mg/kg, ip after 0.5 hrs relative to control. As to conditions: in vivo. Format: organism-based. Set-up: dose 50 mg/kg, route intraperitoneal. The method, boiled down:
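Mice received the test agent i.p., then isoniazid 250 mg/kg 30 min later. Clonic seizures, tonic seizures and lethality were recorded, and treated groups were compared with a control group.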

The subject of data set [9] is Mus musculus. The experiment in a line: Anticonvulsant activity in ip dosed C57B/6 mouse assessed as inhibition of maximal electroshock-induced seizures. Format: functional. As to conditions: C57B/6, ip. Background: The maximal electroshock test induces tonic seizures with an electrical stimulus.
The test system of data set [10] is Mus musculus. Briefly: Toxicity in strychnine-induced seizure C57B/6 mouse model assessed as lethality at 50 mg/kg, ip after 0.5 hrs relative to control. As to conditions: in vivo. Set-up: dose 50 mg/kg, route intraperitoneal. The data set is classed as organism-based. Summed up:
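Test agent given i.p.; controls received vehicle only. After 30 min, strychnine chlorhydrate 1.2 mg/kg in saline was injected s.c. Mice were caged individually and observed 30 min, recording seizure onset time, clonic and tonic seizure numbers and lethality.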

For data set [11], the species on record is Mus musculus. The experiment in a line: Protective index, ratio of TD50 for C57B/6 mouse by rotarod test to ED50 for C57BL/6 mouse by MES test. The data set is classed as functional.

Bounds are passed on as bounds.

What is called TD50 is the dose at which the toxic effect under study appears in half of the subjects. The term ED50 denotes the dose at which the effect has come halfway, by size or by number of responders.

With `O=C1COc2cc(NCc3ccc(Br)cc3)ccc2N1`, the TD50 at 0.5 h in [1] is above 300 mg/kg. Compound `Cc1ccc(CNc2ccc3c(c2)OCC(=O)N3)cc1` came in with a TD50 at 0.5 h in data set [1] above 300 mg/kg. In the case of `NC(=O)N1c2ccccc2C=Cc2ccccc21` [CARBAMAZEPINE], the Activity with Mus musculus [2] was 20%; in the data set on Mus musculus [3], 40%; in the data set on Mus musculus [4], 10%; in the data set on Mus musculus [5], 30%; in the data set with Mus musculus [6], 10%; in the data set on Mus musculus [7] it was 100%. Also, the Activity in the data set on Mus musculus [8] and in the data set with Mus musculus [10] was 0% in each case. Further, in data set [1], the TD50 at 0.5 h is 74.4 mg/kg. Also, the ED50 in the data set with Mus musculus [9] was found to be 9.2 mg/kg. Turning to `CCOc1ccc(CNc2ccc3c(c2)OCC(=O)N3)cc1`, the TD50 at 0.5 h in [1] is above 300 mg/kg. Compound `O=C1COc2ccccc2N1` yielded a TD50 at 0.5 h in data set [1] above 300 mg/kg. Also, the ED50 in the data set on Mus musculus [9] was determined as 300 mg/kg. In [1], `O=C1COc2cc(NCc3cccc(F)c3)ccc2N1` yielded a TD50 at 0.5 h of 228 mg/kg. `CN(Cc1ccc(F)cc1)c1ccc2c(c1)OCC(=O)N2C` registered a TD50 at 0.5 h in [1] above 300 mg/kg. In turn, `O=C1COc2cc(NCc3ccc(Cl)cc3)ccc2N1` registered a TD50 at 0.5 h in data set [1] above 300 mg/kg. `O=C1COc2cc(NCc3ccccc3Cl)ccc2N1` gave a TD50 at 0.5 h in [1] above 300 mg/kg.

In the case of `O=C1COc2cc(NCc3ccc4c(c3)OCO4)ccc2N1`, the Ratio in the data set filed under Mus musculus [11] is above 4.7. Moreover, in [1], the TD50 at 0.5 h is above 300 mg/kg. Also, the ED50 in the data set with Mus musculus [9] turned out to be 63.4 mg/kg. For `O=C1COc2cc(NCc3ccccc3)ccc2N1`, in data set [1], the TD50 at 0.5 h is 182 mg/kg.

`O=C1COc2cc(NCc3ccccc3F)ccc2N1`: the TD50 at 0.5 h in [1] was found to be 183 mg/kg. `O=C1COc2cc(NCc3ccc(F)cc3)ccc2N1`: in data set [1], the TD50 at 0.5 h came out at 228 mg/kg.

The values are drawn from ChEMBL document CHEMBL1156692, “Synthesis of novel 7-benzylamino-2H-1,4-benzoxazin-3(4H)-ones as anticonvulsant agents” (Eur J Med Chem, 2008).
